Consider 22 sequences from the EternaBench riboswitch data.

The subject of this data set is MS2 coat protein. As to the kind of experiment: apparent Kd, MS2 coat protein; higher = weaker binding; RNA-MaP array. In outline:
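Apparent Kd was taken as the median of binding curves fitted cluster by cluster. The designed RNAs were made by transcription of sequenced DNA templates on an Illumina sequencing chip and exposed to fluorescently labeled MS2 coat protein (1.5 nM to 3 μM) at room temperature, with or without input ligand, for 0.8–1.5 h at the lowest and 10–20 min at the highest concentrations. Any design measured on fewer than 10 clusters was left out.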

Setting [1] is: designed as: OFF switch for flavin mononucleotide, no ligand.
Setting [2] is: ligand present: flavin mononucleotide, designed as: OFF switch for flavin mononucleotide.
[3] abbreviates: designed as: ON switch for flavin mononucleotide, no ligand.
Setting [4] is: ligand present: flavin mononucleotide, designed as: ON switch for flavin mononucleotide.

As for “UGGCGCUGUGCAGGAUAUAUCAAUUAGAACAGGGCGCAGGGUAGAAACAUGAGGAUCACCCAUGUAUAGAAGGGCACAGUAGGU”, the apparent Kd – broadly, the concentration giving half-maximal binding under the conditions of the assay – by setting is: under setting [1], 53.1 nM; under setting [2], 49.7 nM.

“GUCGAUUUUAAAUUGACAUGAGGAUCACCCAUGUCUUUAAUCAGAAGGCGGACAACAUUAUGUGCCGAGGAUAUGAUUGGAUCC”: the “apparent Kd” value runs as follows: under setting [3], 14.2 nM; under setting [4], 11.3 nM.

For “ACUCGGGGUUGAGGAUAUUCGACUCGAUCUCCACAUGAGGAUCACCCAUGUCAGGACUGACCGGUGAAGAAGGCAACCGUACAU”, the “apparent Kd” value stood at 16.2 nM under setting [3] and 5.67 nM under setting [4].

As to “GCAUUAUUAUUAGAUACCAGUGUCGCAGGCGACAUGAGGAUCACCCAUGUAAAGUUACUCCACCCUUGGCAGCUAGUUCGACUAC”, the “apparent Kd” value runs as follows: (designed as: ON switch for theophylline, no ligand) 103 nM; (ligand present: theophylline, designed as: ON switch for theophylline) 26.3 nM.

As for “CAAGGGAAAGUCAGGAUAUGCACAACCGACCGUUUGCAGAAGGGACAUGAGGAUCACCCAUGUGUGGAACUGUU”, the “apparent Kd” value runs as follows: under setting [1], 9.02 nM; under setting [2], 21.4 nM.

As to “GUUUUUUAAGGAUAUUCUAUUUCUAACAUGAGGAUCACCCAUGUACCCUCGUGCUAGCGAGAAGAAGGUAACAAAC”, the “apparent Kd” value under setting [1] turned out to be 546 nM and the “apparent Kd” value under setting [2] was determined as 427 nM.

On to “CCUUCGUCGAAUGUGUAACAUGAGGAUCACCCAUGUAGUCUGGAGGAUAUCUAACACAGCUGAAAAGAGAAGGCCAGGUCUGCA”, for which the “apparent Kd” value runs as follows: under setting [1], 26 nM; under setting [2], 48.6 nM.

As to “CCGUUUCGGACAAGCAACACAUGAGGAUCACCCAUGUCAAUCUAGGAUAUCAUAAGGAUAUAACGUGAGAAGGAGAGCGACAGG”, the “apparent Kd” value runs as follows: under setting [1], 33.2 nM; under setting [2], 24.4 nM.

With “AGUUGUGGAAAGAAGGCGUGACGAGGUAAAUAUCCAACAUGAGGAUCACCCAUGUUUCUUGCCUACGAGGAUAUUUGUGCUAUC”, the “apparent Kd” value was found to be 14 nM under setting [3] and 12.2 nM under setting [4].

On to “UGUAACGAAGGAUAUACAAGAAGACAAGUGCGGCAGUACGUACAUGAGGAUCACCCAUGUAGAAGGUCGAAGGC”, for which the “apparent Kd” value reads like this: under setting [1], 7.03 nM; under setting [2], 7.66 nM.

For the sequence “ACACAUGAGGAUCACCCAUGUCGACGUUAGGCUCGUCGCGGCAGAAGGUGUGGCAUGGACACCCACAAGGAUAUGCAUGGGACU”, the “apparent Kd” value runs as follows: under setting [3], 174 nM; under setting [4], 119 nM.

As to “GGUCGUCUAGUUAGGAUAUCAUUAUUAGAUUAAAUUGAGAAGGAACAUGAGGAUCACCCAUGUCGACAACUAUC”, the “apparent Kd” value under setting [1] came out at 7.13 nM and the “apparent Kd” value under setting [2] was determined as 8.12 nM.

Regarding “AAGAGCAGAGGAUAUACAUAGGCAUCAGUUGAAGCAGCUGAACAUGAGGAUCACCCAUGUAGAAGGCUGACAAA”, the “apparent Kd” value is 5.43 nM under setting [1] and 7.29 nM under setting [2].

Turning to “GAUCUGGCGGUGAGGAUAUAUAUCAAAUGCAAGGCAUAGAAGGCACAUGAGGAUCACCCAUGUCUGCACCAGGG”, the “apparent Kd” value under setting [1] is 14 nM and the “apparent Kd” value under setting [2] stood at 15.6 nM.

Consider “AGUUGACCAAGAGGAUAUGCCCUGUCUUUAUGUACAUGCAGAACAUGAGGAUCACCCAUGUGACGGCAGAAGGCUUAGCCGGUG”, for which the “apparent Kd” value runs as follows: under setting [1], 6.77 nM; under setting [2], 7.12 nM.

Take “CGAAGUAGUAGAGGAUAUGCUAGAGAUGGUUCUGCAGAAGGCUACCCUCUUGAUUAUAUUACAUGAGGAUCACCCAUGUUGGUU”: the “apparent Kd” value runs as follows: under setting [1], 10.7 nM; under setting [2], 10.2 nM.

Regarding “UCCAAAUUCCAGAAGGCGUUUAAGCGAGGGUAGGGCGUGCAACAUGAGGAUCACCCAUGUAAUCACGAGGAUAUGGGAGGCACC”, the “apparent Kd” value under setting [1] is 7.65 nM and the “apparent Kd” value under setting [2] was found to be 8.34 nM.

In the case of “ACUGUCUUUGAUGAUAUGUAUGGGUCAUUGCGAGGACCGGUACGGCCGCCACUCGGUCCGCCACAUGAGGAUCACCCAUGUCUAU”, the “apparent Kd” value was 94.5 nM (designed as: OFF switch for tryptophan, no ligand) and 195 nM (ligand present: tryptophan, designed as: OFF switch for tryptophan).

Regarding “GGACAUGAGGAUCACCCAUGUAGUGGAGGGCUCAGGCUCGCAAGAAGGUUAAGAAUAUAGUCAAUAAAGGAUAUUGAGGGCCGA”, the “apparent Kd” value is, setting by setting: under setting [1], 21.7 nM; under setting [2], 19.2 nM.

On to “GGGAUUCGUGUUAGGAUAUUGAGGUGUAUUCCCGACAAGAAGGAACAUGAGGAUCACCCAUGUUGGGAACUGUG”, for which the “apparent Kd” value came to 33.9 nM under setting [1] and 62.6 nM under setting [2].

With “AACAUGAGGAUCACCCAUGUUCUGCAAUAAAGUGUAUCAUAUAAGGAUAUCAGACUAAUACGAACUGAGAAGGUAUUCCUACAC”, the “apparent Kd” value under setting [3] came to 5.3 nM and the “apparent Kd” value under setting [4] was found to be 4.39 nM.

On to “ACUAAUCAGCAACAUGAGGAUCACCCAUGUGGGCCGUCCGGCAGAAGGCCUACGCACUUAGACUAGGAGGAUAUGCAAGCAACU”, for which the “apparent Kd” value was 15.7 nM under setting [1] and 18.4 nM under setting [2].
